The subject of test [1] is Pseudomonas aeruginosa. Put plainly: In vivo activity in murine against Pseudomonas aeruginosa 5712 infection after sc administration. Type of test: functional. The following applies: Pseudomonas aeruginosa, sc; read-out: ED50. A digest of the protocol: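 Mouse protection test in CD1 Swiss albino mice (18–20 g) infected intraperitoneally with 0.5 mL of diluted P. aeruginosa suspension. Mice received 1.0 mL subcutaneously at the neck base within 5 min of infection and a second treatment 3 h after infection. Doses ranged from 0.05 to 250 mg/kg, with six mice per group. ED50 was calculated by the Reed–Muench method.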

In test [2] the test system is Pseudomonas aeruginosa. Put plainly: In vitro antibacterial activity against Pseudomonas aeruginosa 5712. Type of test: functional. A digest of the protocol:
(§1)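 Serial 2-fold dilutions in the NCCLS broth microdilution method for aerobic nonfastidious organisms, with an 18-h incubation. The value is reported as the minimum inhibitory concentration (MIC).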

Test [3] concerns the target T1, Penicillin-binding protein 1B (Escherichia coli K-12) (UniProt P02919).
T1 sequence (whole entry): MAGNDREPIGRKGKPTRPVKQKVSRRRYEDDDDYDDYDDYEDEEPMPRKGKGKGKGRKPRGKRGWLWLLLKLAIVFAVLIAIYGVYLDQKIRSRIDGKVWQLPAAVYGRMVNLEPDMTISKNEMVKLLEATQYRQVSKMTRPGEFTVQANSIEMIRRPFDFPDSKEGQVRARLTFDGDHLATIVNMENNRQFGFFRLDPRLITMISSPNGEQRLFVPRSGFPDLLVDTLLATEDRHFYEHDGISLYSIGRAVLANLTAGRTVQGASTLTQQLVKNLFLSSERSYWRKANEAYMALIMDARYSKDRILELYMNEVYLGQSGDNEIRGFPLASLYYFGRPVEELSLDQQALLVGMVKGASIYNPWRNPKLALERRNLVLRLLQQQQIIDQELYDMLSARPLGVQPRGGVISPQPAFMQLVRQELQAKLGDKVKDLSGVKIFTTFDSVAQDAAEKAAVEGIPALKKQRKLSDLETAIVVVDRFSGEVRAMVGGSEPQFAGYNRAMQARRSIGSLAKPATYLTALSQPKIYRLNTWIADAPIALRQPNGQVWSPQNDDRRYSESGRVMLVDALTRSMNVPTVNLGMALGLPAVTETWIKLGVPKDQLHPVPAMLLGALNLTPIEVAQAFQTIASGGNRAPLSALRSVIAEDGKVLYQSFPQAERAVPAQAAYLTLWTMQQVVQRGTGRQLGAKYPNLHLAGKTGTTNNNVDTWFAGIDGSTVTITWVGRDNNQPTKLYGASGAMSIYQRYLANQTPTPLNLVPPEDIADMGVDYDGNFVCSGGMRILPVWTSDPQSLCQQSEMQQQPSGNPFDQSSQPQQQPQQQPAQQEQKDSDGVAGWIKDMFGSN
Put plainly: Concentration required for 90% inhibition against 90 kDa penicillin-binding protein 1b binding using [14C]-Pen G as the radioligand. The gist of the method: (§2)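 Solubilized membranes from sonicated E. coli DC-0 were used. PBP binding was measured as inhibition of [14C]penicillin G binding to each PBP.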

In test [4] the test system is Streptococcus pyogenes. Put plainly: In vitro antibacterial activity against Streptococcus pyogenes 4. Type of test: functional. The gist of the method:
(§3)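 Broth macrodilution with serial 2-fold dilutions in cation-supplemented Mueller-Hinton broth containing 10% goat serum. The value is reported as the MIC.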

The test system of test [5] is Streptococcus pneumoniae. As to the kind of experiment: In vivo activity in murine against Streptococcus pneumoniae 6301 infection after sc administration. Type of test: functional. The gist of the method:
(§4)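 Mouse protection test in CD1 Swiss albino mice (18–20 g). Mice were infected intraperitoneally with 0.5 mL of a diluted bacterial suspension, then treated within 5 min with one 1.0 mL subcutaneous dose at the dorsal base of the neck. Doses ranged from 0.05 to 250 mg/kg, with six mice per group. ED50 was calculated by the Reed–Muench method.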

The test system of test [6] is Serratia marcescens. Put plainly: In vitro antibacterial activity against Serratia marcescens SM. The format is functional. A digest of the protocol:
as §1

In test [7] the test system is Enterobacter cloacae. Put plainly: In vitro antibacterial activity against Enterobacter cloacae 5699. The format is functional. A digest of the protocol: as §1
Test [8] has as its system Enterobacter cloacae. Put plainly: In vitro antibacterial activity against Enterobacter cloacae P99. The format is functional. A digest of the protocol: as §1
Test [9] concerns Staphylococcus aureus. Put plainly: In vitro antibacterial activity against Staphylococcus aureus Smith(MS). The format is functional. The gist of the method: (§5)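 Staphylococci were tested by the standard agar dilution procedure using serial 2-fold dilutions of agent. The value is reported as the MIC.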
The subject of test [10] is Serratia marcescens. As to the kind of experiment: In vivo activity in murine against Serratia marcescens SM infection after sc administration. The format is functional. A digest of the protocol:
as §4

Test [11] has as its target T2, Penicillin-binding protein 1A (Escherichia coli K-12) (UniProt P02918).
T2 sequence (whole entry): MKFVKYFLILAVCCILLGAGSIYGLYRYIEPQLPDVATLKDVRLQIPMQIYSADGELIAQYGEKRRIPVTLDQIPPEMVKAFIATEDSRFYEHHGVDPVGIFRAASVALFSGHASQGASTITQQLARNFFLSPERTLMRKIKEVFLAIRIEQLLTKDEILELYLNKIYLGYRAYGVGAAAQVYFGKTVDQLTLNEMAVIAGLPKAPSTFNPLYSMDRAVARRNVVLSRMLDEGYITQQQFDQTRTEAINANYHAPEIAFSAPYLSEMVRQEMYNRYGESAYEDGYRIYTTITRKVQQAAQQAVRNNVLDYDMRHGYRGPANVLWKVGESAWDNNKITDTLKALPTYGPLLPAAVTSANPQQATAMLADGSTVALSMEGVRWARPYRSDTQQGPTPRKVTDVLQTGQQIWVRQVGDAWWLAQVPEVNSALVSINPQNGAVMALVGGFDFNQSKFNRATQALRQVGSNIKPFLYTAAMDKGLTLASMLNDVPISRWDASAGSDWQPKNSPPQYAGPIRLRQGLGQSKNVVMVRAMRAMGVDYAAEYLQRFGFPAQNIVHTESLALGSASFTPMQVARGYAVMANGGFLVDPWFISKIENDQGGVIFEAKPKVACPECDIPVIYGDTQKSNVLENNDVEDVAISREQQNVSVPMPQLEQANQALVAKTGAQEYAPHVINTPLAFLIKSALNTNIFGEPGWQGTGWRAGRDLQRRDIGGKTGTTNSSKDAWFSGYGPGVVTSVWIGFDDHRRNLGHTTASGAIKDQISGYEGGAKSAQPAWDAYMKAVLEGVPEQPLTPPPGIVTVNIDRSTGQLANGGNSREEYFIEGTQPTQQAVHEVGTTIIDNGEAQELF
As to the kind of experiment: Concentration required for 90% inhibition against 90 kDa penicillin-binding protein 1a binding using [14C]-Pen G as the radioligand. The gist of the method:
as §2

Test [12] concerns Streptococcus pyogenes. As to the kind of experiment: In vivo activity in murine against Streptococcus pyogenes 4 infection after sc administration. Type of test: functional. A digest of the protocol: as §4
In test [13] the test system is Streptococcus pneumoniae. Put plainly: In vitro antibacterial activity against Streptococcus pneumoniae 6301. Type of test: functional. The gist of the method:
as §3

The next test deals with Citrobacter freundii. Put plainly: In vitro antibacterial activity against Citrobacter freundii BS 16. Type of test: functional. A digest of the protocol:
as §1

Test [14] concerns Escherichia coli. As to the kind of experiment: In vivo activity in murine against Escherichia coli 257 infection after sc administration. Type of test: functional. The note with it: Escherichia coli, sc; read-out: ED50. The gist of the method: as §4
The subject of test [15] is Escherichia coli. As to the kind of experiment: Antibacterial activity against Escherichia coli DC-O. The format is functional. The gist of the method: as §1
Test [16] has as its system Staphylococcus aureus. Put plainly: In vitro antibacterial activity against Staphylococcus aureus 95(MR). Type of test: functional. The gist of the method:
as §5

The test system of test [17] is Escherichia coli. As to the kind of experiment: Concentration required for 90% inhibition against 60 kDa penicillin-binding protein 3 binding using [14C]-Pen G as the radioligand. The gist of the method:
as §2

Test [18] has as its system Escherichia coli. Put plainly: In vitro antibacterial activity against Escherichia coli 257. The format is functional. The gist of the method:
as §1

Test [19] deals with T3, Peptidoglycan D,D-transpeptidase MrdA (Escherichia coli K-12) (UniProt P0AD65).
T3 sequence (whole entry): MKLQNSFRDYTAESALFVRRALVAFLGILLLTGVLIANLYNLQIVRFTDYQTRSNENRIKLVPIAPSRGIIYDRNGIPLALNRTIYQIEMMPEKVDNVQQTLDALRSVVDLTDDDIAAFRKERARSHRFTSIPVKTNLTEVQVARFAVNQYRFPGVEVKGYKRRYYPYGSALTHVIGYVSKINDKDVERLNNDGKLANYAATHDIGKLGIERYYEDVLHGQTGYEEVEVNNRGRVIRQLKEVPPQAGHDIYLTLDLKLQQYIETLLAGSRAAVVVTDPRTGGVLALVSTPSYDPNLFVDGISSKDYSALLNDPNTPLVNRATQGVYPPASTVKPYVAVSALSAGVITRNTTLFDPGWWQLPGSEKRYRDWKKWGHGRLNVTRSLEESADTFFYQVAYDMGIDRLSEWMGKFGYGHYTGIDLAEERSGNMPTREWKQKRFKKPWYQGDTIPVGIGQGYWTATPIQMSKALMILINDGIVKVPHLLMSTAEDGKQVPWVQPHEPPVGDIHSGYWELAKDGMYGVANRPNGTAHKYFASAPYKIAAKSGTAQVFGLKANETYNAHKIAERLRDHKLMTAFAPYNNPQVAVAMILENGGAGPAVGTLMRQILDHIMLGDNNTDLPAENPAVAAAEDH
Put plainly: Concentration required for 90% inhibition against 66 kDa penicillin-binding protein 2 binding using [14C]-Pen G as the radioligand. A digest of the protocol: as §2

For another test, the system named is Klebsiella pneumoniae. As to the kind of experiment: In vitro antibacterial activity against Klebsiella pneumoniae A. The format is functional. A digest of the protocol: as §1

SMILES strings stand for the structures. Values after ≈ are worked out from the molar mass of the structure shown.

Regarding `CO/N=C(\C(=O)N[C@@H]1C(=O)N2C(C(=O)[O-])=C(C[N+]3(C)CCN(c4c(F)cc5c(=O)c(C(=O)O)cn(CCF)c5c4F)CC3)CS[C@H]12)c1csc(N)n1`, the 50% effective dose (ED50) with Pseudomonas aeruginosa [1] is above 250 mg/kg; in the test with Streptococcus pneumoniae [5] it was 12 mg/kg; in the test on Serratia marcescens [10], 10 mg/kg; in the test on Streptococcus pyogenes [12], below 5 mg/kg; with Escherichia coli [14] it was below 0.5 mg/kg. For the same compound, the MIC against Pseudomonas aeruginosa [2] was determined as 32 µg/mL (≈ 41.8 µM); in the test with Streptococcus pyogenes [4], 0.125 µg/mL (≈ 0.163 µM); against Serratia marcescens [6], 1 µg/mL (≈ 1.31 µM); against Enterobacter cloacae [7], 0.5 µg/mL (≈ 0.654 µM); in the test with Enterobacter cloacae [8], 0.5 µg/mL (≈ 0.654 µM); in the test with Staphylococcus aureus [9], 4 µg/mL (≈ 5.23 µM). The MIC with Streptococcus pneumoniae [13] was 0.063 µg/mL (≈ 0.0824 µM); against Citrobacter freundii, 2 µg/mL (≈ 2.62 µM); against Escherichia coli [15] it was 0.2 µg/mL (≈ 0.262 µM); in the test on Staphylococcus aureus [16], 4 µg/mL (≈ 5.23 µM); with Escherichia coli [18], 0.125 µg/mL (≈ 0.163 µM); against Klebsiella pneumoniae, 0.5 µg/mL (≈ 0.654 µM). Also, the Concentration was above 100 µg/mL in [3], above 100 µg/mL in [11], 0.1 µg/mL in the test on Escherichia coli [17] and 100 µg/mL in test [19].

As to `C[N+]1(CC2=C(C(=O)[O-])N3C(=O)[C@@H](NC(=O)COc4ccccc4)[C@H]3SC2)CCN(c2c(F)cc3c(=O)c(C(=O)O)cn(CCF)c3c2F)CC1`, the MIC stood at 32 µg/mL (≈ 44.7 µM) in the test on Pseudomonas aeruginosa [2]; 0.063 µg/mL (≈ 0.088 µM) in the test on Streptococcus pyogenes [4]; 2 µg/mL (≈ 2.79 µM) against Serratia marcescens [6]; 0.5 µg/mL (≈ 0.699 µM) in the test on Enterobacter cloacae [7]; 0.5 µg/mL (≈ 0.699 µM) with Enterobacter cloacae [8]; 0.5 µg/mL (≈ 0.699 µM) with Staphylococcus aureus [9]. Further, the MIC was 0.25 µg/mL (≈ 0.349 µM) with Streptococcus pneumoniae [13]; 2 µg/mL (≈ 2.79 µM) with Citrobacter freundii; 8 µg/mL (≈ 11.2 µM) in the test on Escherichia coli [15]; 1 µg/mL (≈ 1.4 µM) against Staphylococcus aureus [16]; 0.5 µg/mL (≈ 0.699 µM) in the test with Escherichia coli [18]; 0.5 µg/mL (≈ 0.699 µM) against Klebsiella pneumoniae. Moreover, the Concentration in [3] was 100 µg/mL; in test [11] it was 10 µg/mL; with Escherichia coli [17], 2 µg/mL; in test [19], above 100 µg/mL.

On to `C[N+]1(CC2=C(C(=O)[O-])N3C(=O)[C@@H](NC=O)[C@H]3SC2)CCN(c2c(F)cc3c(=O)c(C(=O)O)cn(CCF)c3c2F)CC1`, for which the MIC against Pseudomonas aeruginosa [2] worked out at 128 µg/mL (≈ 210 µM); against Streptococcus pyogenes [4] it was 8 µg/mL (≈ 13.1 µM); with Serratia marcescens [6] it was 8 µg/mL (≈ 13.1 µM); with Enterobacter cloacae [7], 4 µg/mL (≈ 6.56 µM); in the test with Enterobacter cloacae [8] it was 0.5 µg/mL (≈ 0.82 µM); in the test on Staphylococcus aureus [9], 4 µg/mL (≈ 6.56 µM). Further, the MIC was 16 µg/mL (≈ 26.2 µM) against Streptococcus pneumoniae [13]; 16 µg/mL (≈ 26.2 µM) against Citrobacter freundii; 1 µg/mL (≈ 1.64 µM) against Staphylococcus aureus [16]; 2 µg/mL (≈ 3.28 µM) against Escherichia coli [18]; 2 µg/mL (≈ 3.28 µM) with Klebsiella pneumoniae.

The record behind these values is ChEMBL document CHEMBL1125894, “Dual-action cephalosporins: cephalosporin 3'-quaternary ammonium quinolones” (1991).
